According to ChEMBL document CHEMBL1240529, “Synthesis, anti-inflammatory activity, and in vitro antitumor effect of a novel class of cyclooxygenase inhibitors: 4-(aryloyl)phenyl methyl sulfones” (J Med Chem, 2010):

System: HT-29
Experiment: Cytotoxicity against human HT-29 cells by MTT assay
Assay type: functional, cell-based
Conditions: not given
Procedure, shortened: (§1)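 Cells were grown in MEM with 10% FBS and antibiotics at 37 °C, 5% CO2, plated at 2.0 × 10^4 cells/well and grown for 72 h. Compound or 0.1% DMSO was added, then MTT (5 mg/mL) for 3 h at 37 °C, read at 570 nm (690 nm blank). […] Inhibition = (DMSO control − treated)/control; two experiments in duplicate.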

| SMILES | IC50 |
| --- | --- |
| CS(=O)(=O)c1ccc(C(=O)c2ccoc2)cc1 | 104 µM |
| CS(=O)(=O)c1ccc(C(=O)c2ccco2)cc1 | 383 µM |
| CS(=O)(=O)c1ccc(C(=O)c2cccs2)cc1 | 122 µM |
| CS(=O)(=O)c1ccc(C(=O)c2ccsc2)cc1 | 75.7 µM |
| CS(=O)(=O)c1ccc(C(=O)c2ccc(Br)cc2)cc1 | 100 µM |
| CS(=O)(=O)c1ccc(Nc2ccc(F)cc2)cc1 | 130 µM |
| CS(=O)(=O)c1ccc(-n2cccc2)cc1 | 146 µM |
| CS(=O)(=O)c1ccc(-n2ccc3ccccc32)cc1 | 85 µM |
| Cn1cc(C(=O)c2ccc(S(C)(=O)=O)cc2)c2ccccc21 | 70.4 µM |
| CS(=O)(=O)c1ccc(C(=O)c2cccn2-c2ccccc2F)cc1 | 34.1 µM |
| CS(=O)(=O)c1ccc(C(=O)c2ccn(-c3ccccc3F)c2)cc1 | 96.1 µM |
| CS(=O)(=O)c1ccc(C2Oc3ccccc3-n3cccc32)cc1 (configuration not stated) | 100 µM |
| CS(=O)(=O)c1ccc(N2CCN(c3ccc(F)cc3)CC2)cc1 | 65.8 µM |
| Cc1ccc(-c2cc(C(F)(F)F)nn2-c2ccc(S(N)(=O)=O)cc2)cc1 [CELECOXIB] | 45.5 µM |
| CC(C)[C@H](CO)Nc1nc(Nc2cccc(Cl)c2)c2ncn(C(C)C)c2n1 [PURVALANOLA] | > 100 µM |

System: Rattus norvegicus
Experiment: Antiinflammatory activity in Sprague-Dawley rat assessed as inhibition of carrageenan induced paw swelling at 70 mg/kg, po after 4 hrs
Conditions: not given

| SMILES | inhibition in vivo at 70 mg/kg |
| --- | --- |
| CS(=O)(=O)c1ccc(C(=O)c2ccoc2)cc1 | 22.2% |
| CS(=O)(=O)c1ccc(C(=O)c2ccco2)cc1 | 37.8% |
| CS(=O)(=O)c1ccc(C(=O)c2cccs2)cc1 | 56% |
| CS(=O)(=O)c1ccc(C(=O)c2ccc(Br)cc2)cc1 | 8.1% |
| CS(=O)(=O)c1ccc(-c2ccccn2)cc1 | 51.4% |
| CS(=O)(=O)c1ccc(Nc2ccc(F)cc2)cc1 | 32.6% |
| CS(=O)(=O)c1ccc(-n2ccc3ccccc32)cc1 | 46% |
| CS(=O)(=O)c1ccc(C(=O)c2cccn2-c2ccccc2F)cc1 | 4.4% |
| CC(C)Cc1ccc([C@H](C)C(=O)O)cc1 [DEXIBUPROFEN] | 23.9% |

System: NCI-H460
Experiment: Cytotoxicity against human NCI-H460 cells assessed as inhibition of cell viability at 10 uM by MTT assay
Assay type: functional
Conditions: not given
Procedure, shortened: as §1

| SMILES | inhibition at 10 µM |
| --- | --- |
| CS(=O)(=O)c1ccc(C(=O)c2ccoc2)cc1 | 6% |
| CS(=O)(=O)c1ccc(C(=O)c2ccco2)cc1 | 3% |
| CS(=O)(=O)c1ccc(C(=O)c2cccs2)cc1 | 3% |
| CS(=O)(=O)c1ccc(C(=O)c2ccsc2)cc1 | 2% |
| CS(=O)(=O)c1ccc(C(=O)c2ccc(Br)cc2)cc1 | 12.7% |
| CS(=O)(=O)c1ccc(Nc2ccc(F)cc2)cc1 | 1.8% |
| CS(=O)(=O)c1ccc(-n2cccc2)cc1 | 3% |
| CS(=O)(=O)c1ccc(-n2ccc3ccccc32)cc1 | 12.2% |
| Cn1cc(C(=O)c2ccc(S(C)(=O)=O)cc2)c2ccccc21 | 7% |
| CS(=O)(=O)c1ccc(C(=O)c2cccn2-c2ccccc2F)cc1 | 13.3% |
| CS(=O)(=O)c1ccc(C(=O)c2ccn(-c3ccccc3F)c2)cc1 | 54.8% |
| CS(=O)(=O)c1ccc(C2Oc3ccccc3-n3cccc32)cc1 (configuration not stated) | 6.6% |
| CS(=O)(=O)c1ccc(N2CCN(c3ccc(F)cc3)CC2)cc1 | 3.1% |
| Cc1ccc(-c2cc(C(F)(F)F)nn2-c2ccc(S(N)(=O)=O)cc2)cc1 [CELECOXIB] | 9.75% |
| CC(C)[C@H](CO)Nc1nc(Nc2cccc(Cl)c2)c2ncn(C(C)C)c2n1 [PURVALANOLA] | 3.98% |

System: not listed separately
Experiment: Cytotoxicity against human HDF cells assessed as inhibition of cell viability at 100 uM by MTT assay
Assay type: cell-based
Conditions: read-out: INH
Procedure, shortened: as §1

| SMILES | cytotoxicity at 100 µM |
| --- | --- |
| CS(=O)(=O)c1ccc(C(=O)c2ccoc2)cc1 | 36.2% |
| CS(=O)(=O)c1ccc(C(=O)c2ccco2)cc1 | 30.7% |
| CS(=O)(=O)c1ccc(C(=O)c2cccs2)cc1 | 25.7% |
| CS(=O)(=O)c1ccc(C(=O)c2ccsc2)cc1 | 31.2% |
| CS(=O)(=O)c1ccc(C(=O)c2ccc(Br)cc2)cc1 | 29.4% |
| CS(=O)(=O)c1ccc(Nc2ccc(F)cc2)cc1 | 37.4% |
| CS(=O)(=O)c1ccc(-n2cccc2)cc1 | 28.9% |
| CS(=O)(=O)c1ccc(-n2ccc3ccccc32)cc1 | 34.3% |
| Cn1cc(C(=O)c2ccc(S(C)(=O)=O)cc2)c2ccccc21 | 30.8% |
| CS(=O)(=O)c1ccc(C(=O)c2cccn2-c2ccccc2F)cc1 | 45% |
| CS(=O)(=O)c1ccc(C(=O)c2ccn(-c3ccccc3F)c2)cc1 | 13.4% |
| CS(=O)(=O)c1ccc(C2Oc3ccccc3-n3cccc32)cc1 (configuration not stated) | 12.3% |
| CS(=O)(=O)c1ccc(N2CCN(c3ccc(F)cc3)CC2)cc1 | 36.1% |
| Cc1ccc(-c2cc(C(F)(F)F)nn2-c2ccc(S(N)(=O)=O)cc2)cc1 [CELECOXIB] | 92% |
| CC(C)[C@H](CO)Nc1nc(Nc2cccc(Cl)c2)c2ncn(C(C)C)c2n1 [PURVALANOLA] | 88.6% |

System: Rattus norvegicus
Experiment: Antiinflammatory activity in Sprague-Dawley rat assessed as inhibition of carrageenan induced paw swelling at 70 mg/kg, po after 3 hrs
Conditions: not given

| SMILES | inhibition in vivo at 70 mg/kg |
| --- | --- |
| CS(=O)(=O)c1ccc(C(=O)c2ccoc2)cc1 | 27% |
| CS(=O)(=O)c1ccc(C(=O)c2ccco2)cc1 | 45.5% |
| CS(=O)(=O)c1ccc(C(=O)c2cccs2)cc1 | 59.7% |
| CS(=O)(=O)c1ccc(C(=O)c2ccc(Br)cc2)cc1 | 22% |
| CS(=O)(=O)c1ccc(-c2ccccn2)cc1 | 53.7% |
| CS(=O)(=O)c1ccc(Nc2ccc(F)cc2)cc1 | 41.9% |
| CS(=O)(=O)c1ccc(-n2ccc3ccccc32)cc1 | 48.7% |
| CS(=O)(=O)c1ccc(C(=O)c2cccn2-c2ccccc2F)cc1 | 13.7% |

System: K562
Experiment: Cytotoxicity against human K562 cells assessed as inhibition of cell viability at 10 uM by trypan blue dye exclusion
Conditions: not given

| SMILES | inhibition at 10 µM |
| --- | --- |
| CS(=O)(=O)c1ccc(C(=O)c2ccoc2)cc1 | 8.3% |
| CS(=O)(=O)c1ccc(C(=O)c2ccco2)cc1 | 8.3% |
| CS(=O)(=O)c1ccc(C(=O)c2cccs2)cc1 | 1% |
| CS(=O)(=O)c1ccc(C(=O)c2ccsc2)cc1 | 14.6% |
| CS(=O)(=O)c1ccc(C(=O)c2ccc(Br)cc2)cc1 | 6.2% |
| CS(=O)(=O)c1ccc(Nc2ccc(F)cc2)cc1 | 13.5% |
| CS(=O)(=O)c1ccc(-n2cccc2)cc1 | 1% |
| CS(=O)(=O)c1ccc(-n2ccc3ccccc32)cc1 | 16.6% |
| Cn1cc(C(=O)c2ccc(S(C)(=O)=O)cc2)c2ccccc21 | 2.1% |
| CS(=O)(=O)c1ccc(C(=O)c2cccn2-c2ccccc2F)cc1 | 2.1% |
| CS(=O)(=O)c1ccc(C(=O)c2ccn(-c3ccccc3F)c2)cc1 | 12.5% |
| CS(=O)(=O)c1ccc(C2Oc3ccccc3-n3cccc32)cc1 (configuration not stated) | 13.5% |
| CS(=O)(=O)c1ccc(N2CCN(c3ccc(F)cc3)CC2)cc1 | 17.7% |
| Cc1ccc(-c2cc(C(F)(F)F)nn2-c2ccc(S(N)(=O)=O)cc2)cc1 [CELECOXIB] | 38.8% |
| CC(C)[C@H](CO)Nc1nc(Nc2cccc(Cl)c2)c2ncn(C(C)C)c2n1 [PURVALANOLA] | 75.1% |

Biological target: T1, Prostaglandin G/H synthase 1 (Ovis aries, UniProt P05979)
T1 sequence (P05979 whole entry): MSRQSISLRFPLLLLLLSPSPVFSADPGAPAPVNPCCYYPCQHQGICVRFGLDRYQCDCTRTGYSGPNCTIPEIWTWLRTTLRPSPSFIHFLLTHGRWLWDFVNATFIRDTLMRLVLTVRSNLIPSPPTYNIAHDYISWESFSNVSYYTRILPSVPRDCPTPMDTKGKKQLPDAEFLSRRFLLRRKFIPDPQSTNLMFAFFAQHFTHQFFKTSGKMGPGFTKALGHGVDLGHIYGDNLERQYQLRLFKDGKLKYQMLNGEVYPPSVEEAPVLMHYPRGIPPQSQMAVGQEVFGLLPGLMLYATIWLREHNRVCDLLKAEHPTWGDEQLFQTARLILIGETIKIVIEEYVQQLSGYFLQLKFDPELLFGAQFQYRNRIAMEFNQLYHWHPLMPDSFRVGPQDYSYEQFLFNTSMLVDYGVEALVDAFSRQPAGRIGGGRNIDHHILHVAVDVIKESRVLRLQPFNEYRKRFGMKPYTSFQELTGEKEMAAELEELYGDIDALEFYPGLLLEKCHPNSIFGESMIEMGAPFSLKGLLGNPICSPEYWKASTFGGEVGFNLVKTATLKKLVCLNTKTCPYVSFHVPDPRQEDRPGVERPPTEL
Experiment: Inhibition of sheep COX1 by spectrophotometry
Conditions: not given

| SMILES | IC50 |
| --- | --- |
| CS(=O)(=O)c1ccc(C(=O)c2ccoc2)cc1 | 150 µM |
| CS(=O)(=O)c1ccc(C(=O)c2ccco2)cc1 | 15.1 µM |
| CS(=O)(=O)c1ccc(C(=O)c2ccsc2)cc1 | 144 µM |
| CS(=O)(=O)c1ccc(C(=O)c2ccc(Br)cc2)cc1 | 150 µM |
| CS(=O)(=O)c1ccc(C(=O)c2ccc(F)cc2)cc1 | 107 µM |
| CS(=O)(=O)c1ccc(-c2ccccn2)cc1 | 89.6 µM |
| CS(=O)(=O)c1ccc(Nc2ccc(F)cc2)cc1 | 141 µM |
| CS(=O)(=O)c1ccc(-n2cccc2)cc1 | 86 µM |
| CS(=O)(=O)c1ccc(-n2ccc3ccccc32)cc1 | 78.7 µM |
| Cn1cc(C(=O)c2ccc(S(C)(=O)=O)cc2)c2ccccc21 | 76.4 µM |
| CS(=O)(=O)c1ccc(C(=O)c2cccn2-c2ccccc2F)cc1 | 183 µM |
| CS(=O)(=O)c1ccc(C(=O)c2ccn(-c3ccccc3F)c2)cc1 | 34.6 µM |
| CS(=O)(=O)c1ccc(C(=O)c2c[nH]c3ccccc23)cc1 | 26.7 µM |
| CS(=O)(=O)c1ccc(C2Oc3ccccc3-n3cccc32)cc1 (configuration not stated) | 177 µM |
| CS(=O)(=O)c1ccc(N2CCN(c3ccc(F)cc3)CC2)cc1 | 80 µM |
